Assay results pooled from the literature.
Each line is one published result; the experiments were not run side by side. pIC50: −log10 of the molar value.
PDE3A: cGMP-inhibited 3',5'-cyclic phosphodiesterase 3A (PDE3A, Homo sapiens, UniProt Q14432)
Ephx2: Bifunctional epoxide hydrolase 2 (Ephx2, Rattus norvegicus, UniProt P80299)
LRRK2: Leucine-rich repeat serine/threonine-protein kinase 2 (LRRK2, Homo sapiens, UniProt Q5S007)
MAPK14: Mitogen-activated protein kinase 14 (MAPK14, Homo sapiens, UniProt Q16539)
HTR1A: 5-hydroxytryptamine receptor 1A (HTR1A, Homo sapiens, UniProt P08908)

CSc1ccc(/C=C2/C(C)=C(CC(=O)O)c3cc(F)ccc32)cc1
pIC50 (PDE3A; enzyme activity, inhibitor): < 4.00

CC(O)C(C)C(=O)N1CCC(NC(=O)Nc2ccc(OC(F)(F)F)c(F)c2)CC1 (stereo not drawn)
pIC50 (Ephx2; enzyme activity, inhibitor): 8.37

Cc1cnc(-c2ccc(-c3ccc(NC(=O)Nc4c(F)cc(F)cc4F)cc3F)c3c2C(=O)NC3)[nH]1
pIC50 (LRRK2; enzyme activity, inhibitor): 7.87

N#Cc1ccc(COc2cccc(C3CCN(Cc4nc5ccc(C(=O)O)cc5n4C[C@@H]4CCO4)CC3)n2)c(F)c1
pIC50 (PDE3A; enzyme activity, inhibitor): 5.64

CN(C)CCC=C1c2ccccc2CCc2ccccc21
pIC50 (Estrogen receptor (ESR1, Homo sapiens, UniProt P03372); reporter gene, antagonist): 4.60

N#C/C(=C\c1ccc(O)c(O)c1)C(=O)OC/C=C/c1ccccc1
pIC50 (LRRK2; enzyme activity, inhibitor, radiometric): 6.21

Cc1nccc2c1c(=O)n(C)c1cc(OC[C@@H](N)CC(C)C)c(C#N)cc21
pIC50 (Alpha-2C adrenergic receptor (ADRA2C, Homo sapiens, UniProt P18825); cell-free assay): < 4.52

CCN1CCN(c2c(Cl)cccc2NC(=O)c2ccc(Br)o2)CC1
pIC50 (MAPK14; enzyme activity, inhibitor): < 4.70

CN1CCN(c2ccc(Nc3ncc4cc(C#N)c(=O)n(C5CCCC5)c4n3)cc2)CC1
pIC50 (Casein kinase I isoform epsilon (CSNK1E, Homo sapiens, UniProt P49674); enzyme activity, inhibitor): 5.26

CC(C)(C)n1nc(-c2cnc3cc(OC4CC4)ccc3c2)c(C(N)=O)c1N
pIC50 (MAPK14; cell-free assay): < 5.00

Cc1nn2c(-c3c(C)nn(C)c3-c3ccc(C(F)(F)F)cc3)nc(CO)c2c(=O)[nH]1
pIC50 (PDE3A; enzyme activity, inhibitor): 4.93

COc1ccc2c(Oc3ccc4c(C(=O)Nc5ccccc5N)cccc4c3)ccnc2c1
pIC50 (Macrophage-stimulating protein receptor (MST1R, Homo sapiens, UniProt Q04912); enzyme activity, inhibitor): < 6.30

CCC(C)(O)C(=O)N1CCC(NC(=O)Nc2ccc(OC(F)(F)F)c(F)c2)CC1 (stereo not drawn)
pIC50 (Ephx2; enzyme activity, inhibitor): 7.97

CN(CCCCNC(=O)c1cc2ccccc2[nH]1)[C@@H]1Cc2cccc3[nH]c(=O)n(c23)C1
pIC50 (HTR1A; ligand displacement, radioligand): 6.86

CCCC[C@H](NC(=O)[C@H](C)c1c(C)[nH]c2ccc(O)cc12)c1ncc(-c2cc3ccccc3nc2OC)[nH]1
pIC50 (Prostaglandin E2 receptor EP3 subtype (PTGER3, Homo sapiens, UniProt P43115); enzyme activity): 5.06

CC(C)(C)n1nc(-c2ccc3nc(OC4CC4)ccc3c2)c(C(N)=O)c1N
pIC50 (Death-associated protein kinase 3 (DAPK3, Homo sapiens, UniProt O43293); cell-free assay): < 5.00

O=C(/C=C/c1ccc(O)c(O)c1)O[C@H](Cc1ccc(O)c(O)c1)C(=O)O
pIC50 (LRRK2; enzyme activity, inhibitor, radiometric): 5.73

Cc1ccc(NC(=O)c2cccc(N(C)C)c2)cc1NC(=O)c1ccc(O)cc1
pIC50 (MAPK14; enzyme activity, inhibitor, ADP detection): 6.52

CC/C(=N\NC(=O)C(C)Nc1ccccc1)c1ccc(O)c(C)c1O (stereo not drawn)
pIC50 (cAMP-dependent protein kinase catalytic subunit beta (PRKACB, Homo sapiens, UniProt P22694); enzyme activity, inhibitor): 7.60

C[C@@H]1Cc2ccccc2N1C(=O)NCCCCN(C)[C@@H]1Cc2cccc3[nH]c(=O)n(c23)C1
pIC50 (HTR1A; ligand displacement, radioligand): 7.45

Cc1cc(C)nc(NC(=S)N2CCN(c3ccncc3)CC2)c1
pIC50 (MAPK14; enzyme activity, inhibitor, ADP detection): 7.00
